SENP6 block: SENP6 protease inhibitors, primary screen, biochemical, luminescence, uHTS; inhibition, % at 10 µM; 330,000 compounds, 1.8% hits; Sentrin-specific protease 6 (Homo sapiens), Q9GZR1; Recombinant SENP6 catalytic domain, aminoluciferin luminescence;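 active = inhibition above about 50% at the single tested dose, limit read from the data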
Target sequence (Q9GZR1 628-1112 limits assumed): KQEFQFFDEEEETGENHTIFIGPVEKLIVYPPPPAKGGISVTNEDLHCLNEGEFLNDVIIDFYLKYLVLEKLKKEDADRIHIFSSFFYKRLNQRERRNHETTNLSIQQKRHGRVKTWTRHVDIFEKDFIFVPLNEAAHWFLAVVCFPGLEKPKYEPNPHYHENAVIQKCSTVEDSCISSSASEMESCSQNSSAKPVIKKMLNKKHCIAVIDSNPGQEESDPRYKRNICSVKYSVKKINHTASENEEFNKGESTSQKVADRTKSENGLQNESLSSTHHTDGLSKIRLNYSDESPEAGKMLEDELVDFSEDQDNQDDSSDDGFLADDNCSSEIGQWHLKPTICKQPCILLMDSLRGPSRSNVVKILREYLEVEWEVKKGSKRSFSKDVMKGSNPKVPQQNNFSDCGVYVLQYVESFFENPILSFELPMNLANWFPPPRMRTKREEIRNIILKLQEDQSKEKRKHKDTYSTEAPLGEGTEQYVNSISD
SENP1 FRET inh: human SENP1 catalytic domain inhibitors, primary screen, biochemical, FRET, uHTS; inhibition, % at 10 µM; AID 624204, 2012; recombinant SENP1 catalytic domain, CyPet-SUMO1-YPet FRET cleavage; Sentrin-specific protease 1 (Homo sapiens), Q9P0U3; 360,000 compounds, 0.21% hits;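 active = inhibition at least 30% at 10 µM, raw YFP signal under a set limit, fluorescence ratio 0.5 to 1.5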
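Material – human SENP1 catalytic domain · Input – SENP1 enzyme, 20 pM final · Compound dosing – single concentration of 10 µM compound, 0.5% DMSO final · Timing – enzyme reaction for 50 min at room temperature, dark · Measured by – FRET fluorescence in CFP and YFP emission channels · Control set – no-enzyme wells low, DMSO-plus-enzyme wells high control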
SENP7 block: SENP7 protease inhibitors, primary screen, biochemical, luminescence, uHTS. Sentrin-specific protease 7 (Homo sapiens), Q9BQF6. recombinant SENP7, Z-RLRGG-aminoluciferin luminescence, 40 min. inhibition, % at 5 µM. 330,000 compounds, 1.5% hits. AID 434973, 2010;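 active = inhibition above about 50% at the single test dose, limit read from the data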
Platelet DG rel: inhibitors of platelet dense granule secretion, primary screen, cell-based, MLPCN, human platelets | inhibition, %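 (compounds screened at 7.5 µM in platelet-rich plasma)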 | human platelet-rich plasma, SFLLRN dense granule ATP release, luminescence | 300,000 compounds, 0.22% hits | AID 1663, 2009;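 active = mean replicate score, as percent of positive control, at or above 50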
SENP8 block-1: SENP8 protease inhibitors, primary screen, biochemical, luminescence. purified SENP8, Z-RLRGG-aminoluciferin cleavage. 330,000 compounds, 1.2% hits. Sentrin-specific protease 8 (Homo sapiens), Q96LD8. inhibition, % at 10 µM; in the data active = inhibition above about 50%
SENP8 block-2: human SENP8 protease inhibitors, primary screen, biochemical, fluorescence, Nedd8 protein substrate, uHTS; Sentrin-specific protease 8 (Homo sapiens), Q96LD8; recombinant SENP8; inhibition, % at 20 µM; 360,000 compounds, 0.64% hits; AID 602440, 2012; in the data active = inhibition mostly above about 40%, no sharp cut-off; inactive = mostly below about 27%
SENP8 conf: SENP8 protease inhibitors, retest, confirmation, biochemical, luminescence, single concentration. shares compounds with SENP7 block. Recombinant SENP8, Z-RLRGG-aminoluciferin luminescence, 60 min. inhibition, % at 12.5 µM. 6,200 compounds, 40% hits;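 active = mean inhibition across replicates above about 50%, limit read from the data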
SENP6 conf: SENP6 protease inhibitors, confirmation, biochemical, luminescence, single concentration. shares compounds with SENP7 block. recombinant SENP6, Z-RLRGG-aminoluciferin luminescence. inhibition, % at 12.5 µM. 6,200 compounds, 58% hits. AID 488915, 2010
SENP7 confirm: SENP7 protease inhibitors, retest, confirmation, biochemical, luminescence, single concentration; shares compounds with SENP7 block; recombinant SENP7, Z-RLRGG-aminoluciferin luminescence, 40 min; inhibition, % at 12.5 µM; 6,200 compounds, 69% hits; AID 488917, 2010
Casp3 SENP sel: caspase-3 protease inhibitors, confirmation, selectivity assay for SENP inhibitor project, biochemical, single concentration. shares compounds with SENP7 block. purified caspase-3, Z-DEVD-aminoluciferin luminescence, 60 min. inhibition, % at 12.5 µM. 6,200 compounds, 60% hits. AID 488918, 2010;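 active = mean inhibition above about 50%, limit read from the data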
Target sequence (P42574 28-227 limits assumed): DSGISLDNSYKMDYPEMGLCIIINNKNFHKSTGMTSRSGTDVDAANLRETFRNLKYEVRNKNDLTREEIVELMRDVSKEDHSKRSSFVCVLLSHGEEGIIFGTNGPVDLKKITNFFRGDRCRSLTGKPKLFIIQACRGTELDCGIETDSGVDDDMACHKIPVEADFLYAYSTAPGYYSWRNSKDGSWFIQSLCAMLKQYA
Luc interf: counter-screen for SENP inhibitors: luminescence interference; AID 488919; Pre-incubated SENP8/Z-RLRGG-aminoluciferin, luciferase luminescence interference; inhibition, % at 12.5 µM; 6,200 compounds, 39% hits; shares compounds with SENP7 block;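 active = mean inhibition above about 50% when retested at one dose, limit read from the data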
Large screens that a line does not name were inactive (follow-up assays come after a bar, where shown). Most compounds without a hit are left out; they make up all but 2.6% or so of the library.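 Rule for the calls, unless noted: active = mean inhibition above about 50% in the one-dose retest (limit read from the data); inactive = the rest.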

CCCCC[C@H]1CN(C2CCCCC2)C(=O)[C@@H]1CC(=O)NCc1ccccc1	none
Cc1ccccc1-c1nnc(-c2ccc(Cl)cc2)o1	SENP7 block 75, SENP8 block-1 58 | SENP8 conf inactive | SENP6 conf inactive | SENP7 confirm inactive | Casp3 SENP sel inactive | Luc interf inactive
COc1ccc(N2C(=O)/C(=C/c3ccc([N+](=O)[O-])cc3)C=C2c2ccccc2)cc1	SENP7 block 60 | SENP8 conf inactive | SENP6 conf inactive | SENP7 confirm inactive | Casp3 SENP sel inactive | Luc interf inactive
COc1ccccc1/C=C/c1nc(C#N)c(N(C)C)o1	SENP6 block 57 | SENP8 conf inactive | SENP6 conf 57 | SENP7 confirm inactive | Casp3 SENP sel 53 | Luc interf inactive
COc1cc(/C=C/c2noc(-c3ccccc3O)n2)cc(OC)c1OC	none
O=C(O)c1cccc(NC(=O)c2ccc3c(c2)C(=O)N(CC2CCCO2)C3=O)c1 (stereo not drawn)	SENP6 block 82.9, SENP7 block 71.2, SENP8 block-1 50.0 | SENP8 conf 87.4 | SENP6 conf 85.4 | SENP7 confirm 98.6 | Casp3 SENP sel 74.1 | Luc interf 78.5
CS(=O)(=O)Nc1ccc(N2CCN(c3ccc(C(F)(F)F)cn3)CC2)nc1	none
O=C(COc1ccccc1)Nc1cccc(-c2ccc(N3CCOCC3)nn2)c1	SENP6 block 61, SENP7 block 53 | SENP8 conf inactive | SENP6 conf inactive | SENP7 confirm 76 | Casp3 SENP sel 66 | Luc interf inactive
COc1ccc(C(=O)Nc2nc3ccccc3[nH]2)cc1	SENP6 block 96.7, SENP7 block 97.3, SENP8 block-1 92.6 | SENP8 conf inactive | SENP6 conf 95.1 | SENP7 confirm 101.2 | Casp3 SENP sel 96.1 | Luc interf 59.6
CN(C)c1ccc(/C=N/NC(=O)c2nonc2N)cc1[N+](=O)[O-]	SENP7 block 55.5 | SENP8 conf inactive | SENP6 conf inactive | SENP7 confirm 76.4 | Casp3 SENP sel 75.1 | Luc interf 59.3
O=C(NCc1ccccn1)[C@@H]1CCCN1C(=O)[C@@H]1CCCN1C(=O)c1cccc(Cl)c1	none (no result: SENP6 block, SENP7 block, Platelet DG rel, SENP8 block-1)
N#Cc1c(N)n(CCNC(=O)c2ccccc2)c2nc3ccccc3nc12	none
O=C(N/N=C/C(Br)=C\c1ccccc1)c1cccs1	SENP6 block 63, SENP8 block-1 52 | SENP8 conf inactive | SENP6 conf inactive | SENP7 confirm 77 | Casp3 SENP sel inactive | Luc interf inactive
COc1ccc(C(=O)Nc2ccccc2C(N)=O)cc1	SENP6 block 65 | SENP8 conf inactive | SENP6 conf inactive | SENP7 confirm 68 | Casp3 SENP sel 65 | Luc interf 53
Cc1cccc(NC(=O)CCS(=O)(=O)c2ccc3nc(C)sc3c2)c1	none (no result: SENP6 block, SENP7 block, Platelet DG rel, SENP8 block-1)
CC(CCc1ccccc1)NC(=O)C(Cc1ccccc1)NS(=O)(=O)c1cccs1 (stereo not drawn)	SENP7 block 80 | SENP8 conf inactive | SENP6 conf inactive | SENP7 confirm inactive | Casp3 SENP sel inactive | Luc interf inactive
CN(C)CCCN(C(=O)c1ccc2c(c1)OCCO2)c1nc2cc3c(cc2s1)OCO3	none
C/C(=N\NC(=O)c1cccc(Cl)c1)C1C(=O)c2ccccc2C1=O	SENP6 block 96.9, SENP7 block 73.7, SENP8 block-1 91.7 | SENP8 conf inactive | SENP6 conf 96.6 | SENP7 confirm 101.3 | Casp3 SENP sel 87.7 | Luc interf 80.6
COc1ccc(Cl)cc1Nc1nc(N)c2ccccc2n1	none
O=c1cc(COc2ncnc3ccccc23)nc2sccn12	none
Cc1cc(/C=C2/C(=O)NN(c3ccccc3)C2=O)c(C)n1-c1ccc(O)cc1	SENP6 block 78, SENP8 block-1 56, SENP8 block-2 50 | SENP8 conf inactive | SENP6 conf 66 | SENP7 confirm 91 | Casp3 SENP sel 62 | Luc interf inactive
COc1cccc2sc(N(C)c3ccccc3)nc12	SENP7 block 88.9, SENP8 block-1 76.1 | SENP8 conf inactive | SENP6 conf 82.9 | SENP7 confirm 96.5 | Casp3 SENP sel 77.7 | Luc interf 82.6
O=C1c2ccccc2-c2nnc(-c3ccc(F)cc3)cc21	SENP6 block 83.0, SENP7 block 98.7, SENP8 block-1 90.4, SENP8 block-2 41.9 | SENP8 conf 86.3 | SENP6 conf 84.5 | SENP7 confirm 82.1 | Casp3 SENP sel inactive | Luc interf inactive
CN(C)c1cccc2c1c(NC(=O)Nc1ccccc1)nn2C	none
CC(C)(C)c1ccc(C(=O)Nc2ccccc2Cl)cc1	SENP6 block 80.4, SENP7 block 75.6, SENP8 block-1 70.0 | SENP8 conf inactive | SENP6 conf 76.1 | SENP7 confirm 94.2 | Casp3 SENP sel 60.1 | Luc interf 61.4
Cc1ccc(C(=O)Nc2cccc(-c3ccc(N4CCOCC4)nn3)c2)cc1[N+](=O)[O-]	SENP6 block 67, SENP7 block 63, SENP8 block-1 50 | SENP8 conf inactive | SENP6 conf inactive | SENP7 confirm inactive | Casp3 SENP sel inactive | Luc interf inactive
CCOc1ccc(-c2cc(N3C(=O)Nc4ccccc4N3O)on2)cc1	SENP6 block 54 | SENP8 conf inactive | SENP6 conf inactive | SENP7 confirm 79 | Casp3 SENP sel 77 | Luc interf 67
CCC(CC)c1nnc(NC(=O)C2CC(=O)N(C3CCCC3)C2)s1 (stereo not drawn)	none
O=C1C=C(N2CCCCCC2)C(=O)N1c1ccc(Cl)cc1	none (no result: SENP6 block, SENP7 block, SENP8 block-1)
NC(=O)c1cccc(-c2noc(-c3ccccc3F)n2)c1	SENP6 block 74, SENP7 block 57, SENP8 block-1 56 (no result: Platelet DG rel) | SENP8 conf inactive | SENP6 conf 52 | SENP7 confirm 81 | Casp3 SENP sel 66 | Luc interf inactive
CCOC(=O)c1c(C)[nH]c(C(=O)OCC(=O)NCc2ccccc2)c1C	none (no result: Platelet DG rel)
CN(C)c1ccc(NC(=O)c2ccc([N+](=O)[O-])cc2Cl)cc1	none

Source: PubChem (several laboratories)
